Data as given in ChEMBL document CHEMBL3259538, “Identification of the stereochemical requirements in the 4-aryl-2-cycloalkylidenhydrazinylthiazole scaffold for the design of selective human monoamine oxidase B inhibitors” (Bioorg Med Chem, 2014).
One block for each compound: values may come before it.

How the values were obtained:
[1] = target: T1, Amine oxidase [flavin-containing] B (Homo sapiens, UniProt P27338); assay: Inhibition of human recombinant MAO-B expressed in baculovirus-infected BTI-TN-5B1-4 cell microsomes assessed as decrease in H2O2 production using p-tyramine as substrate at 1 mM preincubated for 15 mins by Amplex Red reagent based fluorimetric method; settings: bti-tn-5b1-4, 1000 µM
T1 sequence (P27338 whole entry): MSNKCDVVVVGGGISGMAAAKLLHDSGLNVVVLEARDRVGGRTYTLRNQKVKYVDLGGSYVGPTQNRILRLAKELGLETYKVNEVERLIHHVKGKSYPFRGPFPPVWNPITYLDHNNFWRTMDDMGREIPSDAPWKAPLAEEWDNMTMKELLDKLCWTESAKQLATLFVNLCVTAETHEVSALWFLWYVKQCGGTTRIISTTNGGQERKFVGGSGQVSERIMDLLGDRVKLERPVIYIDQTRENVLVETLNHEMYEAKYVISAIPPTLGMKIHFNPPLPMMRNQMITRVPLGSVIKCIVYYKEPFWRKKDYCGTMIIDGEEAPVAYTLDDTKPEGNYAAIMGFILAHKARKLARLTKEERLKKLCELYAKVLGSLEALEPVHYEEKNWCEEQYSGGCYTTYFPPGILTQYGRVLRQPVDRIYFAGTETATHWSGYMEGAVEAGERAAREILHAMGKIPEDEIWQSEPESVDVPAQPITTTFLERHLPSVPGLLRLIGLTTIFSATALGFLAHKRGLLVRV
Summary of the method: (§1)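 Microsomal enzyme in 0.05 M sodium phosphate, pH 7.4. The enzyme amount was adjusted so that controls oxidize 165 pmol p-tyramine/min. Drug and enzyme were preincubated for 15 min at 37 °C. Final 200 µM Amplex Red and 1 U/mL HRP were then added. Resorufin fluorescence (ex 545/em 590 nm) was read linearly over 15 min at 37 °C. Background without enzyme was subtracted, and drug interference was checked with Amplex Red alone.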

[2] = target: T1, Amine oxidase [flavin-containing] B; assay: biochemical; type: cell-based, BTI-TN-5B1-4
BTI-TN-5B1-4 = assay: Selectivity index, ratio of IC50 for human recombinant MAO-A expressed in baculovirus-infected BTI-TN-5B1-4 cell microsomes to IC50 for human recombinant MAO-B expressed in baculovirus-infected BTI-TN-5B1-4 cell microsomes
[3] = target: T2, Amine oxidase [flavin-containing] A (Homo sapiens, UniProt P21397); assay: Inhibition of human recombinant MAO-A expressed in baculovirus-infected BTI-TN-5B1-4 cell microsomes assessed as decrease in H2O2 production using p-tyramine as substrate preincubated for 15 mins by Amplex Red reagent based fluorimetric method
T2 sequence (P21397 whole entry): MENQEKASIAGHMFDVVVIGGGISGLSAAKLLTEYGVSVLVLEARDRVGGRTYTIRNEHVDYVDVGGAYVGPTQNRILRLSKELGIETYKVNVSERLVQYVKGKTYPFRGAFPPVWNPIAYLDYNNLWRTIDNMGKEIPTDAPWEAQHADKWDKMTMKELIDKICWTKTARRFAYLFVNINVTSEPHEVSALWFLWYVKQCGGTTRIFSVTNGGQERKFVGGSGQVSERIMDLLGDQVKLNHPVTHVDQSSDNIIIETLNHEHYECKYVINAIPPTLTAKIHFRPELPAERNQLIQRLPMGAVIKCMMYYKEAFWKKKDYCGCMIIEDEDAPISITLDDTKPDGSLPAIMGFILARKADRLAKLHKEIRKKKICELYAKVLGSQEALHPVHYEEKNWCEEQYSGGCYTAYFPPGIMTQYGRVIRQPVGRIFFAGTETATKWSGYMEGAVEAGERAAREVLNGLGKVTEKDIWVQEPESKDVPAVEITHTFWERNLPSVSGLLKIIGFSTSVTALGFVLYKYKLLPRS

[4] = target: T2, Amine oxidase [flavin-containing] A; assay: Inhibition of human recombinant MAO-A expressed in baculovirus-infected BTI-TN-5B1-4 cell microsomes assessed as decrease in H2O2 production using p-tyramine as substrate at 100 uM preincubated for 15 mins by Amplex Red reagent based fluorimetric method; settings: bti-tn-5b1-4, 100 µM; summary of the method: as §1

Compound: O=C(NCCN1CCOCC1)c1ccc(Cl)cc1 [MOCLOBEMIDE]
inhibition (INH) [1]: Not Active

Compound: CC1CC/C(=N\Nc2nc(-c3ccc(F)cc3F)cs2)C1 (mixture of isomers)
IC50 [2]: 9.34 nM
Ratio IC50 (BTI-TN-5B1-4): 1810
IC50 [3]: 16900 nM

Compound: O=C1Nc2ccccc2C1=O [ISATIN]
inhibition (INH) [4]: Not Active

Compound: C[C@@H]1CCC(=NNc2nc(-c3ccc(F)cc3F)cs2)C1
IC50 [2]: 5.32 nM
Ratio IC50 (BTI-TN-5B1-4): 2920
IC50 [3]: 15500 nM

Compound: C[C@@H]1CC/C(=N\Nc2nc(-c3ccc(F)cc3F)cs2)C1
IC50 [2]: 5.06 nM
Ratio IC50 (BTI-TN-5B1-4): 2580
IC50 [3]: 13100 nM

The next lines start with results.

IC50 [2]: 227 nM
IC50 [3]: 11100 nM
Compound: CC1CC/C(=N\Nc2nc(-c3ccc(C#N)cc3)cs2)C1 (mixture of isomers)
Ratio IC50 (BTI-TN-5B1-4): 49

IC50 [2]: 376 nM
inhibition (INH) [4]: Not Active
Compound: CC1CC/C(=N\Nc2nc(-c3ccc([N+](=O)[O-])cc3)cs2)C1 (mixture of isomers)
Ratio IC50 (BTI-TN-5B1-4): > 266

IC50 [2]: 8.31 nM
IC50 [3]: 19200 nM
Compound: CC1CCC/C1=N\Nc1nc(-c2ccc([N+](=O)[O-])cc2)cs1 (mixture of isomers)
Ratio IC50 (BTI-TN-5B1-4): 2310

IC50 [2]: 2.91 nM
IC50 [3]: 13800 nM
Compound: C[C@@H]1CC/C(=N/Nc2nc(-c3ccc(F)cc3F)cs2)C1
Ratio IC50 (BTI-TN-5B1-4): 4740
